Consider six compounds from ChEMBL document CHEMBL4422642, “Antiproliferative and Antimigratory Effects of a Novel YAP-TEAD Interaction Inhibitor Identified Using in Silico Molecular Docking” (J Med Chem, 2019).

The source made the active and inactive calls. The calls are words filed in the database; no cut-off is given here.

The subject of series [1] is VSMC. Kind of series: Inhibition of 36B4 m-RNA expression in rat VSMC up to 80 uM incubated for 2 hrs followed by compound wash out and re-treatment for 4 hrs by NanoGlo assay. It counts as functional, cell-based.
The test system of series [2] is HeLa. The series can be described thus: Cytotoxicity against human HeLa cells assessed as reduction in cell viability by measuring ethidium homodimer-1 uptake at 100 uM preincubated for 10 mins followed by ethidium homodimer-1 addition measured after 10 mins by fluorescence assay. It is filed as cell-based. A digest of the protocol: (§1)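 Live/dead cell viability assay in HeLa cells. Maximum death was set by treating cells 10 min with 0.1% Triton-X, then 10 min with 0.4 μM ethidium homodimer-1. Fluorescence was read on a plate reader.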

Series [3] deals with HeLa. Kind of series: Inhibition of TEAD (unknown origin) expressed in human HeLa cells at 100 uM after 6 hrs by nanoluciferase reporter gene assay relative to control. It counts as cell-based. A digest of the protocol: (§2)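 HeLa cells stably transduced with a lentiviral 8×TEAD-element secreted nanoluciferase reporter were seeded at 2 × 10^4 cells/well and grown 48 h. They were washed and treated with compound for 2 h, washed again and re-treated for 4 h. Secreted nanoluciferase in the conditioned medium was assayed with NanoGlo; n = 3.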
A general note: In a reporter assay the amount or activity of a reporter protein is the signal.

The target of series [4] is T1, Transcriptional enhancer factor TEF-1 (Homo sapiens, UniProt P28347). Kind of series: Inhibition of human HEK293 cell lysate derived YAP interaction with recombinant GST-tagged human TEAD1 (194 to 411 residues) expressed in Escherichia coli soluBL21 at 200 uM after 18 hrs by Western blot analysis. It counts as subcellular. A digest of the protocol: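 GST–TEAD1 (about 5 μg) immobilized on glutathione resin beads, incubated with HEK293 whole-cell lysate containing endogenous YAP at 4 °C for 18 h. Resin washed; bound proteins eluted by boiling in Laemmli buffer. YAP and GST quantified by Western blot (anti-YAP, anti-GST); n = 2.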
T1 sequence (P28347 whole entry, the tested form may be a part): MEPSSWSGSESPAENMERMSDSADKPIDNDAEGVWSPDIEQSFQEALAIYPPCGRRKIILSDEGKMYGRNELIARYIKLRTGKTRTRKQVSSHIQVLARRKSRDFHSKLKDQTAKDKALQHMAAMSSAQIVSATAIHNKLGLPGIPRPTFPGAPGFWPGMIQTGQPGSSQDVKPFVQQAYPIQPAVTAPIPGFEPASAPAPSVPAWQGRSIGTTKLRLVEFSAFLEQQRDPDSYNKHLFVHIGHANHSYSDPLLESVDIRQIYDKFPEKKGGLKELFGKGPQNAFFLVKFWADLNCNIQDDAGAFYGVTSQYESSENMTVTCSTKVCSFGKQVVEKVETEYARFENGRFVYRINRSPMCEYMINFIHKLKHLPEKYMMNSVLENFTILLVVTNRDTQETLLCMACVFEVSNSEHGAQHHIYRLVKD

Series [5] relates to VSMC. Kind of series: Inhibition of TNT1 m-RNA expression in rat VSMC up to 80 uM incubated for 2 hrs followed by compound wash out and re-treatment for 4 hrs by NanoGlo assay. It is filed as functional, cell-based.
The test system of series [6] is HeLa. The series can be described thus: Antimigratory activity in human HeLa cells incubated for overnight followed by media replacement and measured every hour for 24 hrs by phase contrast microscopic analysis. It is filed as functional, cell-based. A digest of the protocol: (§3)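 IncuCyte real-time scratch wound assay. Cells were seeded in 96-well plates and grown 36 h, then pretreated overnight with compound. Wells were scratched and the medium was replaced with compound-containing medium. Phase-contrast images of the wound were taken hourly for 24 h and relative wound confluence was calculated; n = 4.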

The test system of series [7] is HeLa. The series can be described thus: Antiproliferative activity against human HeLa cells assessed as reduction in EdU incorporation after 24 hrs by Hoechst 33342 staining-based fluorescence assay. It counts as functional, cell-based. Put shortly:
(§4)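 Click-iT EdU assay. Cells were treated with compound for 24 h total, with 10 μM EdU present for the final labeling period. Cells were then fixed in 4% formaldehyde, stained for EdU and counterstained with Hoechst 33342 for 20 min. EdU-positive nuclei were counted in at least three fields per well; n = 4.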

For series [8], the system named is HeLa. The series can be described thus: Inhibition of TEAD in human HeLa cells assessed as reduction in CCN1 m-RNA expression incubated for 2 hrs followed by compound wash out and re-treatment for 4 hrs by NanoGlo assay. It is filed as cell-based.
The species entered for series [9] is Rattus norvegicus. The series can be described thus: Inhibition of TEAD in rat VSMC assessed as reduction in CTGF m-RNA expression incubated for 2 hrs followed by compound wash out and re-treatment for 4 hrs by NanoGlo assay.
Series [10] has as its system VSMC. The series can be described thus: Antimigratory activity in rat VSMC incubated for overnight followed by media replacement and measured every hour for 24 hrs by phase contrast microscopic analysis. It is filed as functional, cell-based. Put shortly:
as §3

Series [11] concerns HeLa. Kind of series: Inhibition of 36B4 m-RNA expression in human HeLa cells up to 80 uM incubated for 2 hrs followed by compound wash out and re-treatment for 4 hrs by NanoGlo assay. It counts as functional, cell-based.
Series [12] concerns HeLa. Kind of series: Cytotoxicity against human HeLa cells assessed as reduction in cell viability by measuring ethidium homodimer-1 uptake at 60 uM preincubated for 10 mins followed by ethidium homodimer-1 addition measured after 10 mins by fluorescence assay. It counts as cell-based. Put shortly:
as §1

In series [13] the test system is HeLa. Kind of series: Inhibition of TNT1 m-RNA expression in human HeLa cells up to 80 uM incubated for 2 hrs followed by compound wash out and re-treatment for 4 hrs by NanoGlo assay. It counts as functional, cell-based.
Series [14] relates to HeLa. Kind of series: Inhibition of TEAD in human HeLa cells assessed as reduction in CTGF m-RNA expression incubated for 2 hrs followed by compound wash out and re-treatment for 4 hrs by NanoGlo assay. It counts as cell-based.
The target in series [15] is T1, Transcriptional enhancer factor TEF-1. The series can be described thus: Inhibition of GFP-tagged YAP1 (unknown origin) interaction with myc-tagged human TEAD1 expressed in human HeLa cells by measuring GFP-Trap at 200 uM incubated for 30 mins with myc-tagged human TEAD1 lysate followed by GFP-tagged YAP1 lysate addition measured after 30 mins by Western blot based immunoprecipitation assay. It is filed as cell-based. A digest of the protocol: (§5)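 Myc-TEAD1 and GFP-YAP1 were expressed separately in transfected HeLa cells, and pooled cytosolic plus nuclear extracts were prepared. The myc-TEAD extract was incubated 30 min on ice with 200 μM compound, then an equal volume of GFP-YAP lysate was added for another 30 min. Complexes were pulled down with GFP-Trap or Myc-Trap beads and quantified by Western blot; n = 3.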
In general terms: A western blot detects proteins with antibodies after separation by electrophoresis.

The nature of series [16]: Inhibition of TEAD (unknown origin) expressed in human HeLa cells after 6 hrs by nanoluciferase reporter gene assay. It counts as cell-based. Put shortly:
as §2

The target of series [17] is T1, Transcriptional enhancer factor TEF-1. Kind of series: Inhibition of GFP-tagged YAP1 (unknown origin) interaction with myc-tagged human TEAD1 expressed in human HeLa cells by measuring myc-TRAP at 200 uM incubated for 30 mins with myc-tagged human TEAD1 lysate followed by GFP-tagged YAP1 lysate addition measured after 30 mins by Western blot based immunoprecipitation assay. It counts as cell-based. Put shortly:
as §5

Series [18] deals with VSMC. Kind of series: Antiproliferative activity against rat VSMC assessed as reduction in EdU incorporation after 24 hrs by Hoechst 33342 staining-based fluorescence assay. It is filed as functional, cell-based. Put shortly: as §4
Series [19] deals with T1, Transcriptional enhancer factor TEF-1. The series can be described thus: Inhibition of NL-tagged YAP (unknown origin) interaction with myc-tagged human TEAD1 preincubated for 1 hr followed by NL-tagged YAP addition by NanoGlo assay. Put shortly: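 Myc-TEAD1 from transfected HeLa lysate was captured with anti-myc antibody on protein-G-coated 96-well plates. Wells were pretreated with compound in PBS for 1 h at 4 °C, then co-incubated with lysate from HeLa cells expressing YAP–nanoluciferase. After four PBS washes, bound YAP–NL was read with NanoGlo.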

The species entered for series [20] is Rattus norvegicus. Kind of series: Inhibition of TEAD in rat VSMC assessed as reduction in CCN1 m-RNA expression incubated for 2 hrs followed by compound wash out and re-treatment for 4 hrs by NanoGlo assay.
Series [21] concerns HeLa. Kind of series: Inhibition of TEAD (unknown origin) expressed in human HeLa cells up to 150 uM after 6 hrs by nanoluciferase reporter gene assay. It is filed as cell-based. Put shortly: as §2
For series [22], the system named is HeLa. Kind of series: Cytotoxicity against human HeLa cells assessed as reduction in cell viability by measuring ethidium homodimer-1 uptake up to 150 uM preincubated for 10 mins followed by ethidium homodimer-1 addition measured after 10 mins by fluorescence assay. It is filed as cell-based. Put shortly:
as §1

Usually inhibition stands for the drop in the measured response relative to a control, in per cent. By IC50 is commonly meant the midpoint of a concentration-inhibition curve. A lower IC50 goes with greater potency.

As for `Cc1ccc2c(c1)c1c3n2CCN(C[C@H](O)CN2CCN(C(=O)c4ccco4)CC2)[C@@H]3CCC1`, the inhibition result in the series with VSMC [1], with VSMC [5], in the series with HeLa [11] and in the series on HeLa [13] was “inactive” each time. In addition, the Activity entry in the series on HeLa [2] was “Non-Toxic”; with HeLa [6], “Dose-dependent effect”; in the series with HeLa [7], “Dose-dependent effect”; in the series on VSMC [10] it was “Dose-dependent effect”; in the series with HeLa [12], “Non-Toxic”; in the series with VSMC [18], “Dose-dependent effect”. Also, the inhibition was over 60% with HeLa [3]; “Dose-dependent effect” in the series with HeLa [8]; “Dose-dependent effect” in the series listed under Rattus norvegicus [9]; “Dose-dependent effect” in the series on HeLa [14]; “Dose-dependent effect” in [19]; “Dose-dependent effect” in the series listed under Rattus norvegicus [20]. Besides, the inhibition result in series [4], in [15] and in [17] was “Active” each time. Half-maximal inhibition in [16] (IC50) was put at 110 µM.
Consider `CCc1nc(C)nc(Oc2ccc(OCCOc3ccc(C)cc3C)nn2)n1`, for which the Activity entry in the series with HeLa [2] is “Non-Toxic”. The same compound returned an inhibition in the series on HeLa [3] of over 60%.
With `O=C(NCCn1ncc2c(N3CCN(c4ncccn4)CC3)ncnc21)C12CC3CC(CC(C3)C1)C2`, the Activity entry in the series on HeLa [2] was “Non-Toxic”. The same compound gave an inhibition with HeLa [3] of over 60%.
Regarding `O=C(O)c1ccco1`, the inhibition result with HeLa [21] was “inactive”. Also, in the series on HeLa [22], the Activity entry is given as “Non-Toxic”.
With `COc1ccc2nc(NC3=NCN(Cc4ccco4)CN3)nc(C)c2c1`, the Activity entry in the series with HeLa [2] is listed as “Non-Toxic”. In the series on HeLa [3], this compound registered an inhibition of over 60%.
Take `OCC(O)CN1CCNCC1` (stereo not given): the inhibition result in the series on HeLa [21] was “inactive”. Besides, the Activity result in the series on HeLa [22] was “Non-Toxic”.
